Measurements from ChEMBL document CHEMBL4842330, “New nimesulide derivatives with amide/sulfonamide moieties: Selective COX-2 inhibition and antitumor effects” (Eur J Med Chem, 2021).
Calls of active or inactive are those of the source. The rule behind the calls is not given here.

Columns and labels:
MCF7 [1] = experiment: Cytotoxicity against human MCF7 cells assessed as cell viability at 100 uM after 48 hrs by MTT assay relative to control; type: functional; conditions: read-out: Activity
Summary of the method: (§1)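 Cells in exponential growth were seeded at 5 × 10⁴ cells/mL, held 24 h at 37 °C, then exposed to compound for 48 h. MTT was added to 1 mg/mL final for 2 h. Formazan was dissolved in DMSO and read at 570 nm, with 620 nm background subtraction. Final DMSO ≤1.0%; viability reported as percentage of control.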

PC-3 [2] = experiment: Cytotoxicity against human PC-3 cells assessed as cell viability at 100 uM after 48 hrs by MTT assay relative to control; type: functional; conditions: read-out: Activity; summary of the method: as §1
HT-29 [3] = experiment: Cytotoxicity against human HT-29 cells assessed as cell viability at 100 uM after 48 hrs by MTT assay relative to control; type: functional; conditions: read-out: Activity; summary of the method: as §1
[4] = target: COX-1 (Prostaglandin G/H synthase 1) (Homo sapiens, UniProt P23219); experiment: Inhibition of human recombinant COX-1 at 10 uM using arachidonic acid as substrate preincubated for 10 mins followed by substrate addition relative to control; conditions: recombinant COX-1, probe arachidonic acid
COX-1 (Prostaglandin G/H synthase 1), sequence (P23219 whole entry): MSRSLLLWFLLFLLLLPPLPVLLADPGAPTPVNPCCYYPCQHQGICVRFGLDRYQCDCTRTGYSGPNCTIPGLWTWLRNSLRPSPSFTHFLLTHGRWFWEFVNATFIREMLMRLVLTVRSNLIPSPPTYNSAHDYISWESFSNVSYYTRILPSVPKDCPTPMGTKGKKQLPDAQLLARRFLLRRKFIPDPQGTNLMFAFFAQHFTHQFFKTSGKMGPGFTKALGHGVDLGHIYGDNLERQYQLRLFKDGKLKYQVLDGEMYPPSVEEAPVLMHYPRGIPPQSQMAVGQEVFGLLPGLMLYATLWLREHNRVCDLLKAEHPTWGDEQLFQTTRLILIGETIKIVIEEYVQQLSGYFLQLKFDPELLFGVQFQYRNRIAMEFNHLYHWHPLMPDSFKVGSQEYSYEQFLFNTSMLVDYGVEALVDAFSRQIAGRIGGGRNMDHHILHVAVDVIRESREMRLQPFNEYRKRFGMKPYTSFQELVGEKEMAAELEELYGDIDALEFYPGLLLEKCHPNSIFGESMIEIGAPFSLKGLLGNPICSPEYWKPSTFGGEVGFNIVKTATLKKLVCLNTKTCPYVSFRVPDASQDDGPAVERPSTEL

THP-1 [5] = experiment: Antiinflammatory activity in LPS-stimulated human THP-1 cells assessed as suppression of PGE2 release at 50 uM incubated for 24 hrs by ELISA relative to control; type: functional
Summary of the method: (§2)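 THP-1 monocytes were differentiated with PMA (10 ng/mL, 24 h) and rested 24 h PMA-free. They were then given compound alongside 1 µg/mL LPS for 24 h. PGE₂ in supernatants was measured by ELISA and normalised to the BCA total protein of viable cells. Final DMSO ≤1.0%; at least three independent biological replicates.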

THP-1 [6] = experiment: Antiinflammatory activity in LPS-stimulated human THP-1 cells assessed as suppression of PGE2 release at 100 uM incubated for 24 hrs by ELISA relative to control; type: functional; summary of the method: as §2
THP-1 [7] = experiment: Antiinflammatory activity in LPS-stimulated human THP-1 cells assessed as suppression of COX-2 mRNA expression at 50 uM incubated for 24 hrs by ELISA relative to control; type: functional; conditions: in the assay text read “by qPCR” for “by ELISA”
Summary of the method: (§3)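 THP-1 monocytes plated at 1 × 10⁶ cells/mL, differentiated with 10 ng/mL PMA for 24 h, then rested 24 h in PMA-free medium. Cells were treated with compound and LPS stimulation. COX mRNA was quantified by qPCR with TaqMan probes against β-actin as housekeeping gene. Compound stocks in DMSO, final DMSO ≤1.0%.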

THP-1 [8] = experiment: Antiinflammatory activity in LPS-stimulated human THP-1 cells assessed as suppression of COX-2 mRNA expression at 100 uM incubated for 24 hrs by ELISA relative to control; type: functional; conditions: in the assay text read “by qPCR” for “by ELISA”; summary of the method: as §3
RAW264.7 [9] = experiment: Inhibition of LPS-induced NO release in mouse RAW264.7 cells at 20 uM when treated with compound and LPS simultaneously measured after 24 hrs by Griess reagent based assay relative to control; type: functional
Summary of the method: (§4)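 RAW264.7 cells were plated at 4 × 10⁵ cells/mL in phenol-free medium and left 24 h. They then received compound together with LPS (1 µg/mL) for 24 h. Nitrite in supernatants was measured by the Griess reaction and normalised to BCA total protein of viable cells. 1400W at 20 µM served as positive control.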

[10] = Inhibition of LPS-induced iNOS mRNA expression in mouse RAW264.7 cells assessed as downregulation of iNOS mRNA expression at 20 uM by RT-qPCR analysis relative to control; type: functional
Summary of the method: (§5)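 RAW264.7 cells were kept in high-glucose DMEM with 10% FBS. They were treated with compound alongside LPS stimulation. iNOS, TNF-α and IL-1β mRNA were quantified by qPCR using TaqMan probes, with β-actin as housekeeping gene, and expressed relative to LPS control. Final DMSO ≤1.0%.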

RAW264.7 [11] = experiment: Inhibition of LPS-induced iNOS mRNA expression in mouse RAW264.7 cells assessed as downregulation of iNOS mRNA expression at 50 uM by RT-qPCR analysis relative to control; type: functional, cell-based; summary of the method: as §5
[12] = Inhibition of LPS-induced IL-1 beta mRNA expression in mouse RAW264.7 cells at 20 uM by RT-qPCR analysis relative to control; type: functional; summary of the method: as §5
[13] = Inhibition of LPS-induced IL-1 beta mRNA expression in mouse RAW264.7 cells at 50 uM by RT-qPCR analysis relative to control; type: functional; summary of the method: as §5
[14] = Inhibition of LPS-induced TNF alpha mRNA expression in mouse RAW264.7 cells at 20 uM by RT-qPCR analysis relative to control; type: functional; summary of the method: as §5
[15] = Inhibition of LPS-induced TNF alpha mRNA expression in mouse RAW264.7 cells at 50 uM by RT-qPCR analysis relative to control; type: functional; summary of the method: as §5
RAW264.7 [16] = experiment: Inhibition of LPS-induced NO release in mouse RAW264.7 cells at 50 uM when treated with compound and LPS simultaneously measured after 24 hrs by Griess reagent based assay relative to control; type: functional; summary of the method: as §4
[17] = target: T1, Prostaglandin G/H synthase 2 (Homo sapiens) (UniProt P35354); experiment: Inhibition of human recombinant COX-2 at 1 uM using arachidonic acid as substrate preincubated for 10 mins followed by substrate addition relative to control
T1 sequence (whole entry): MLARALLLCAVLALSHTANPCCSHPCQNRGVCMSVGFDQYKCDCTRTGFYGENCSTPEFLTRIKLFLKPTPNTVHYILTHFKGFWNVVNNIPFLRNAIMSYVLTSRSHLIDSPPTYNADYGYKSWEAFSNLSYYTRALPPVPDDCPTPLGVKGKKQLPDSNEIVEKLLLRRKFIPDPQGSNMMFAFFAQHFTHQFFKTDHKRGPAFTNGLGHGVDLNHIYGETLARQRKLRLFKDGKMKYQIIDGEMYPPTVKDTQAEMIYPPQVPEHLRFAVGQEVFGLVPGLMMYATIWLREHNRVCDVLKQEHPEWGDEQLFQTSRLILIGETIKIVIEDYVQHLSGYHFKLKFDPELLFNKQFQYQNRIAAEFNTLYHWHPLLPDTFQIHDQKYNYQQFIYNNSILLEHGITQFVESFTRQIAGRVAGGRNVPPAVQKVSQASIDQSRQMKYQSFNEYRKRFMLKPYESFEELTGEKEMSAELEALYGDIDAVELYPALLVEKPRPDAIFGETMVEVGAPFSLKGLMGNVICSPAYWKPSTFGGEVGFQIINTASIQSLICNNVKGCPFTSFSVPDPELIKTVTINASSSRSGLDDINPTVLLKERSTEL

HT-29 [18] = experiment: Cytotoxicity against human HT-29 cells assessed as inhibition of cell growth after 48 hrs by SRB assay; type: functional, cell-based; conditions: HT-29, 48 h
Summary of the method: (§6)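 Cells seeded at 5 × 10⁴ cells/mL were held 24 h, then treated 48 h across final concentrations of 0–200 µM. They were fixed with 10% TCA for 1 h at 4 °C and stained with 0.04% SRB for 30 min. Bound dye was washed with 1% acetic acid, solubilised in 10 mM Tris base (pH 10.5) and read at 565 nm. IC50 derived from concentration–response curves.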

PC-3 [19] = experiment: Cytotoxicity against human PC-3 cells assessed as inhibition of cell growth after 48 hrs by SRB assay; type: functional, cell-based; conditions: PC-3, 48 h; summary of the method: as §6
MCF7 [20] = experiment: Cytotoxicity against human MCF7 cells assessed as inhibition of cell growth after 48 hrs by SRB assay; type: functional, cell-based; conditions: MCF7, 48 h; summary of the method: as §6
HUVEC = experiment: Cytotoxicity against human HUVEC cells assessed as inhibition of cell growth after 48 hrs by SRB assay; type: cell-based; summary of the method: as §6
MCF7 [21] = experiment: Inhibition of colony formation in human MCF7 cells assessed as decrease in colonies incubated for 14 days by crystal violet staining based clonogenic assay; type: functional, cell-based; conditions: time 14.0 day
Summary of the method: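 MCF-7 cells seeded at 5 × 10² per well were allowed to attach for 24 h. Compound was then applied at increasing concentrations, with medium and compound renewed every 2 days for 14 days. Colonies were fixed in 75% methanol/25% acetic acid for 30 min, stained with 0.5% crystal violet for 30 min, and counted.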

MCF7 [22] = experiment: Induction of apoptosis in human MCF7 cells assessed as upregulation of BAX protein expression measured after 24 hrs by Western blot analysis; type: functional, cell-based
Summary of the method: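 MCF-7 cells seeded at 1 × 10⁶ cells/mL were exposed to compound for 24 h and lysed in RIPA buffer. Lysates were quantified by BCA, equally loaded, and run on a 12% SDS gel with 4% stacking gel. Blots were probed at 4 °C for BAX, BCL-2 and β-actin, then with HRP secondary, and detected by chemiluminescence. Band densitometry reported as relative change versus control.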

MCF7 [23] = experiment: Induction of apoptosis in human MCF7 cells assessed as increase in BAX/Bcl-2 ratio at 10 to 25 uM measured after 24 hrs by Western blot analysis; conditions: dose 10-25 µM
MCF7 [24] = experiment: Induction of apoptosis in human MCF7 cells assessed as downregulation of Bcl-2 protein expression at 10 to 25 uM measured after 24 hrs by Western blot analysis; conditions: dose 10-25 µM

SMILES	viability at 100 µM (MCF7 [1])	viability at 100 µM (PC-3 [2])	viability at 100 µM (HT-29 [3])	also measured
CS(=O)(=O)Nc1ccc(NC(=O)c2ccc(C(N)=O)cc2)cc1Oc1ccccc1	53.1%	88.7%	64.4%	
CC(C)Oc1cc(NC(=O)c2ccc([N+](=O)[O-])cc2)ccc1NS(C)(=O)=O	101%	81%	124%	
COc1ccc(C(=O)Nc2ccc(NS(C)(=O)=O)c(OC(C)C)c2)cc1	153%	65.8%	67.9%	
CC(C)Oc1cc(NC(=O)c2ccc(C(N)=O)cc2)ccc1NS(C)(=O)=O	61.9%	49.8%	79.4%	
CCOc1cc(NS(=O)(=O)c2ccccc2[N+](=O)[O-])ccc1NS(C)(=O)=O	139%	77.9%	133%	
CCOc1cc(NS(=O)(=O)c2cccc([N+](=O)[O-])c2)ccc1NS(C)(=O)=O	127%	75.5%	116%	
CCOc1cc(NC(=O)c2ccc(F)cc2)ccc1NS(C)(=O)=O	64.4%	90%	80.1%	
CC(C)Oc1cc(NC(=O)c2ccc(F)cc2)ccc1NS(C)(=O)=O	110%	79.4%	49.6%	inhibition at 10 µM [4]: 27.2%; Activity (THP-1 [5]): 67%; Activity (THP-1 [6]): 68%; Activity (THP-1 [7]): 53%; Activity (THP-1 [8]): 61%; inhibition at 20 µM (RAW264.7 [9]): 43%; inhibition at 20 µM [10]: 40%; inhibition (RAW264.7 [11]): Active; inhibition at 20 µM [12]: 45%; inhibition at 50 µM [13]: 51%; inhibition at 20 µM [14]: 44%; inhibition at 50 µM [15]: 57%; inhibition at 50 µM (RAW264.7 [16]): 46.4%; inhibition [17]: 72.8%
CCOc1cc(NS(=O)(=O)c2ccc([N+](=O)[O-])cc2)ccc1NS(C)(=O)=O	119%	65.7%	118%	inhibition at 10 µM [4]: 21%; Activity (THP-1 [5]): 77%; Activity (THP-1 [6]): 44%; Activity (THP-1 [7]): 47%; Activity (THP-1 [8]): 60%; inhibition at 20 µM (RAW264.7 [9]): 40.7%; inhibition at 20 µM [12]: 39%; inhibition at 50 µM [13]: 22%; inhibition at 20 µM [14]: 46%; inhibition at 50 µM [15]: 22%; inhibition at 50 µM (RAW264.7 [16]): 68%; inhibition [17]: 88%
CCOc1cc(NC(=O)c2ccccc2[N+](=O)[O-])ccc1NS(C)(=O)=O	122%	100%	112%	
CS(=O)(=O)Nc1ccc(NC(=O)c2ccc(F)cc2)cc1Oc1ccccc1	22.2%	24.8%	33.1%	IC50 (HT-29 [18]): 9.24 µM; IC50 (PC-3 [19]): > 100 µM; IC50 (MCF7 [20]): 11.3 µM; IC50 (HUVEC): > 200 µM; inhibition (MCF7 [21]): Dose-Dependent Effect; Activity (MCF7 [22]): Dose-Dependent Effect; Activity (MCF7 [23]): Active; Activity (MCF7 [24]): Active
CC(C)Oc1cc(NS(=O)(=O)c2ccc(F)cc2)ccc1NS(C)(=O)=O	130%	75.5%	92.9%	
COc1ccc(C(=O)Nc2ccc(NS(C)(=O)=O)c(OC(C)C)c2)c([N+](=O)[O-])c1	63.5%	94.2%	111%	
CCOc1cc(NC(=O)c2ccc([N+](=O)[O-])cc2)ccc1NS(C)(=O)=O	116%	84.8%	114%	
CCOc1cc(NC(=O)c2cccc([N+](=O)[O-])c2)ccc1NS(C)(=O)=O	90.8%	90.2%	70.4%	
COc1cccc2c1C(=O)c1c(O)c3c(c(O)c1C2=O)C[C@@](O)(C(=O)CO)C[C@@H]3O[C@H]1C[C@H](N)[C@H](O)[C@H](C)O1 [DOXORUBICIN]	14.1%	11.8%	21%	IC50 (HT-29 [18]): 0.15 µM; IC50 (PC-3 [19]): 16.9 µM; IC50 (MCF7 [20]): 0.16 µM; IC50 (HUVEC): 0.1 µM
CC(C)Oc1cc(NS(=O)(=O)c2ccc([N+](=O)[O-])cc2)ccc1NS(C)(=O)=O	57.9%	91.4%	75.4%	
COc1ccc(S(=O)(=O)Nc2ccc(NS(C)(=O)=O)c(OC(C)C)c2)cc1	130%	68.6%	102%	
